Apaf1 inhib: inhibitors of human Apaf-1 apoptosome. O14727. reconstituted apoptosome caspase-3 activity, DEVD-Rh110 fluorescence. inhibition, % at 20 µM. hit rate 0.71% among 330,000. AID 489030; active means inhibition of at least 40% at 20 µM;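 further: plate controls were DMSO wells for no effect and DEVD-CHO caspase inhibitor wells for full effect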
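Medium: Hepes buffer, pH 7.5 / System: biochemical Apaf-1 apoptosome reconstitution / Measured by: Rh110 fluorescence, excitation 480 nm, emission 540 nm / Times: compound with Apaf-1, dATP, procaspase-3 30 min, then 50 min reaction, room temperature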
SENP6 block: inhibitors of human SENP6 protease; inhibition, % at 10 µM; Q9GZR1; AID 2599; Recombinant SENP6 catalytic domain, aminoluciferin luminescence; hit rate 1.8% among 330,000;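 active means inhibition above about 50% at the single tested dose, limit read from the data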;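 further: plate controls were DMSO wells with enzyme for no effect and DMSO wells lacking enzyme for full effect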
SENP7 inh: SENP7 protease inhibition; Q9BQF6; inhibition, % at 5 µM; AID 434973; recombinant SENP7, Z-RLRGG-aminoluciferin luminescence, 40 min; hit rate 1.5% among 330,000;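 active means inhibition above about 50% at the single test dose, limit read from the data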;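 further: plate controls were DMSO with enzyme for no effect and no enzyme buffer wells for full effect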
SENP8 block-1: SENP8 protease inhibition; Q96LD8; purified SENP8, Z-RLRGG-aminoluciferin cleavage, luminescence; inhibition, % at 10 µM; hit rate 1.2% among 330,000; AID 2540; in the data active means inhibition above about 50%
Target sequence (Q96LD8 whole entry, looked up): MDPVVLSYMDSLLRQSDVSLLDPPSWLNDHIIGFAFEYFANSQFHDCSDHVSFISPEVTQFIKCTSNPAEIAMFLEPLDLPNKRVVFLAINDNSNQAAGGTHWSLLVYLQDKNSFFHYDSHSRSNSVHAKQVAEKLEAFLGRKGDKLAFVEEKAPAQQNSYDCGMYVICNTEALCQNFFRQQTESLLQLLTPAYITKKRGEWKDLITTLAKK
SENP8 block-2: blocks human SENP8 cleavage of Nedd8 substrate; Q96LD8; inhibition, % at 20 µM; recombinant SENP8, Nedd8 substrate fluorescence; hit rate 0.64% among 360,000; in the data active means inhibition mostly above about 40%, no sharp cut-off; inactive means mostly below about 27%
UBC13 inh: human UBC13 polyubiquitination inhibition. AID 485273. P61088. UBC13 polyubiquitin chain formation, TR-FRET. inhibition, % at 20 µM. hit rate 0.47% among 330,000; in the data active means inhibition above about 45%, passing the limit was not always enough; inconclusive means no clear call, values can overlap the other calls
Target sequence (P61088 whole entry, looked up): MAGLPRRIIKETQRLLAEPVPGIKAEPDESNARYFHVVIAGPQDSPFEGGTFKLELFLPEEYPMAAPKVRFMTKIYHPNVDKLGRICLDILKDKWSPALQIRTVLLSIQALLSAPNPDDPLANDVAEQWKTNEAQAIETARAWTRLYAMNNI
SENP8 conf: human SENP8 inhibition, confirmed. shares compounds with SENP7 inh. Recombinant SENP8, Z-RLRGG-aminoluciferin luminescence, 60 min. inhibition, % at 12.5 µM. hit rate 40% among 6,200. AID 488912;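 active means mean inhibition across replicates above about 50%, limit read from the data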
SENP6 conf: human SENP6 inhibition, confirmed. shares compounds with SENP7 inh. recombinant SENP6, Z-RLRGG-aminoluciferin luminescence. inhibition, % at 12.5 µM. hit rate 58% among 6,200. AID 488915
SENP7 conf: confirmation of human SENP7 protease inhibitors. shares compounds with SENP7 inh. recombinant SENP7, Z-RLRGG-aminoluciferin luminescence, 40 min. inhibition, % at 12.5 µM. hit rate 69% among 6,200. AID 488917
Casp3 select: caspase-3 inhibition (SENP selectivity assay); shares compounds with SENP7 inh; purified caspase-3, Z-DEVD-aminoluciferin luminescence, 60 min; inhibition, % at 12.5 µM; hit rate 60% among 6,200;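 active means mean inhibition above about 50%, limit read from the data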;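 further: plate controls were enzyme with DMSO for no effect and wells without caspase-3 for full effect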
Target sequence (P42574 28-227 limits assumed): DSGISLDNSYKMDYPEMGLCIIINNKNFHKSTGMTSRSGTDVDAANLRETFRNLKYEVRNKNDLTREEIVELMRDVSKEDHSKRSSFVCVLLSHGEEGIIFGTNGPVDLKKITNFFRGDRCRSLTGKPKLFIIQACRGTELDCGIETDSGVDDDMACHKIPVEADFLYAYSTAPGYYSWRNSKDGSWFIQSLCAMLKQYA
SENP luc ctr: luminescence interference (SENP counter-screen). shares compounds with SENP7 inh. Pre-incubated SENP8/Z-RLRGG-aminoluciferin, luciferase luminescence interference. hit rate 39% among 6,200. inhibition, % at 12.5 µM. AID 488919;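 active means mean inhibition above about 50% when retested at one dose, limit read from the data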;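 further: plate controls were DMSO wells with completed reaction for no effect and substrate without enzyme for full effect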
Starred values were filed as active, the others as inactive. Hits are enriched below; roughly 3% of the tested compounds scored in any of these assays.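 How the source made its calls, unless noted: active means mean inhibition above about 50% in the one-dose retest (limit read from the data); inactive means the rest.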

Results for COc1ccc(/C=C2/SC(=S)N(Cc3ccccc3)C2=O)cc1O ?
Apaf1 inhib: 28; SENP6 block: -23; SENP7 inh: -10; SENP8 block-1: -15; SENP8 block-2: 20; UBC13 inh: -30

Results for COc1ccc(NC(=O)c2ccc(OCC3CCCO3)cc2)cc1Cl (centres undefined) ?
Apaf1 inhib: 9; SENP6 block: 55*; SENP7 inh: 67*; SENP8 block-1: 38; SENP8 block-2: -1; UBC13 inh: -2; SENP8 conf: 8; SENP6 conf: 40; SENP7 conf: 73*; Casp3 select: 39; SENP luc ctr: 4

What do the screens show for `COc1ccccc1-c1nc2cc3ccccc3cc2nc1-c1ccccc1`?
Apaf1 inhib: 25; SENP6 block: 51*; SENP7 inh: 4; SENP8 block-1: 6; SENP8 block-2: -144; UBC13 inh: 7; SENP8 conf: -4; SENP6 conf: 3; SENP7 conf: -5; Casp3 select: -3; SENP luc ctr: -3

What do the screens show for `Cc1onc(C(N)=O)c1C(=O)Nc1ncc(C(F)(F)F)cc1Cl`?
Apaf1 inhib: -3; SENP6 block: -8; SENP7 inh: 6; SENP8 block-1: 0; SENP8 block-2: 18; UBC13 inh: -4

How did O=C(Nc1ccc2c(c1)OCO2)c1cccc(Cl)c1 do in these assays?
Apaf1 inhib: 1; SENP6 block: 92*; SENP7 inh: 92*; SENP8 block-1: 81*; SENP8 block-2: 10; UBC13 inh: 7; SENP8 conf: -6; SENP6 conf: 87*; SENP7 conf: 98*; Casp3 select: 90*; SENP luc ctr: 74*

Results for Cc1ccc(-c2nnc(-c3cccs3)o2)cc1 ?
Apaf1 inhib: -6; SENP6 block: 24; SENP7 inh: 81*; SENP8 block-1: 68*; SENP8 block-2: -339; UBC13 inh: 14; SENP8 conf: 72*; SENP6 conf: 87*; SENP7 conf: 99*; Casp3 select: 86*; SENP luc ctr: 43

What do the screens show for `CC(C)C(=O)Nc1cccc(NC(=S)NC(=O)c2ccc([N+](=O)[O-])cc2)c1`?
Apaf1 inhib: 19; SENP6 block: 30; SENP7 inh: 7; SENP8 block-1: -4; SENP8 block-2: 17; UBC13 inh: -16

What do the screens show for `O=C(Nc1scc(-c2ccc(F)cc2)c1C(=O)O)c1ccco1`?
Apaf1 inhib: 14; SENP6 block: 86*; SENP7 inh: 46; SENP8 block-1: 71*; SENP8 block-2: -114; UBC13 inh: -5; SENP8 conf: -6; SENP6 conf: 77*; SENP7 conf: 93*; Casp3 select: 87*; SENP luc ctr: 81*

How did CC(C)(C)c1ccc(C(=O)Nc2cccnc2)cc1 do in these assays?
Apaf1 inhib: -2; SENP6 block: 69*; SENP7 inh: 62*; SENP8 block-1: 53*; SENP8 block-2: 9; UBC13 inh: 4; SENP8 conf: 12; SENP6 conf: 55*; SENP7 conf: 86*; Casp3 select: 66*; SENP luc ctr: 62*

How did CCOC(=O)c1sc(NC(=O)c2ccc3nc[nH]c3c2)nc1C do in these assays?
Apaf1 inhib: 1; SENP6 block: 81*; SENP7 inh: 75*; SENP8 block-1: 73*; SENP8 block-2: -84; UBC13 inh: 6; SENP8 conf: 12; SENP6 conf: 72*; SENP7 conf: 36; Casp3 select: 26; SENP luc ctr: 5

What do the screens show for `CCCOc1ccc(OCCSc2ncccn2)cc1`?
Apaf1 inhib: 8; SENP6 block: 78*; SENP7 inh: 65*; SENP8 block-1: 43; SENP8 block-2: 25; UBC13 inh: 7; SENP8 conf: 36; SENP6 conf: 54*; SENP7 conf: 86*; Casp3 select: 53*; SENP luc ctr: 47

Results for c1ccc(-c2nc(-c3ccccn3)no2)cc1 ?
Apaf1 inhib: -8; SENP6 block: 96*; SENP7 inh: 101*; SENP8 block-1: 95*; SENP8 block-2: 15; UBC13 inh: 3; SENP8 conf: 98*; SENP6 conf: 99*; SENP7 conf: 103*; Casp3 select: 99*; SENP luc ctr: 97*

How did CN1C(=O)c2ccccc2C(C(=O)O)C1c1cccc(Cl)c1 (centres undefined) do in these assays?
Apaf1 inhib: 2; SENP6 block: -9; SENP7 inh: -10; SENP8 block-1: -11; SENP8 block-2: 15; UBC13 inh: -5

How did O=C(Nc1ccc(Br)cc1)C1CCCN1S(=O)(=O)c1cccs1 (centres undefined) do in these assays?
Apaf1 inhib: 14; SENP6 block: -22; SENP7 inh: -11; SENP8 block-1: -11; SENP8 block-2: 3; UBC13 inh: -4

How did CC(CCC(=O)NN)C1CCC2C3CCC4CC(O)CCC4(C)C3CCC12C (centres undefined) do in these assays?
SENP8 block-2: 8

Results for COc1ccc(C(=O)COC(=O)c2n[nH]c3ccccc23)c(OC)c1 ?
Apaf1 inhib: 21; SENP6 block: 51*; SENP7 inh: 21; SENP8 block-1: 25; SENP8 block-2: -4; UBC13 inh: -4; SENP8 conf: 43; SENP6 conf: 37; SENP7 conf: 69*; Casp3 select: 32; SENP luc ctr: 35

What do the screens show for `CCOC(=O)Cc1csc(N/N=C\c2ccccc2OC)n1`?
Apaf1 inhib: 19; SENP6 block: 68*; SENP7 inh: 45; SENP8 block-1: 26; SENP8 block-2: -188; UBC13 inh: -6; SENP8 conf: 58*; SENP6 conf: 54*; SENP7 conf: 79*; Casp3 select: 42; SENP luc ctr: 55*

What do the screens show for `CCOc1ccc(C(=O)Nc2nc(C)c(C(=O)OC)s2)cc1`?
Apaf1 inhib: -12; SENP6 block: 54*; SENP7 inh: 92*; SENP8 block-1: 43; SENP8 block-2: -113; UBC13 inh: -8; SENP8 conf: 31; SENP6 conf: 30; SENP7 conf: 36; Casp3 select: 50; SENP luc ctr: 12
